Assay results taken from ChEMBL document CHEMBL4308850, “Design of a True Bivalent Ligand with Picomolar Binding Affinity for a G Protein-Coupled Receptor Homodimer” (J Med Chem, 2018).
Calls of active or inactive are those of the source. The calls are words filed in the database; no cut-off is given here.

Assays:
D(2) dopamine receptor [1] = target: T1, D(2) dopamine receptor (Homo sapiens, UniProt P14416); test: Displacement of [3H]-YM-09151-2 from dopamine D2 receptor (unknown origin) in sheep brain striatum membranes after 2 hrs by scintillation counting; assay type: cell membranes; settings: Ovis aries (sheep)
How it was run: (§1)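 Sheep striatal membranes (50 mM Tris-HCl pH 7.4, protease inhibitors; 0.2 mg protein/mL) incubated 2 h at room temperature in Tris-HCl with 10 mM MgCl2, 0.8 nM free [3H]YM-09151-2 and rising ligand concentrations; nonspecific binding with 30 μM dopamine. Filtration on PEI-soaked GF/C, scintillation counting; fitted to two-state dimer model. Lines 5 and 6: membranes preincubated 1 h with the named TAT-TM6 peptide first.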

D(2) dopamine receptor [2] = target: T1, D(2) dopamine receptor; test: Antagonist activity at human dopamine D2 receptor expressed in CHO cells co-expressing A2A receptor assessed as reduction in sumanirole-induced response at 0.5 uM after 90 mins by DMR analysis; assay type: cell-based
How it was run: (§2)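 CHO cells stably co-expressing human A2AR and D2R, seeded 7,000/well 24 h before assay (70–80% confluent). Washed into assay buffer (medium, 20 mM HEPES pH 7.15, 0.1% DMSO, 0.1% BSA), equilibrated 2 h at 24°C; 10 min baseline, antagonist added and read 30 min, then sumanirole (100 nM solution) added and DMR wavelength shift (pm) recorded ≥90 min; expressed as % maximal sumanirole effect.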

D(2) dopamine receptor [3] = target: T1, D(2) dopamine receptor; test: Binding affinity to human dopamine D2 receptor transfected in HEK293 cells co-expressing nYFP (1 to 155 residues) and cYFP (156 to 238 residues) at 100 nM after 10 mins by fluorescence complementation assay; assay type: cell-based
How it was run: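 HEK-293T cells transiently co-transfected (lipofectamine) with D2R-nYFP and D2R-cYFP; after 48 h, cells in HBSS with 0.1% glucose (20 μg protein, 50,000 cells/well) treated with 100 nM ligand or HBSS for 10 min. Fluorescence read at 530 nm emission, 400 nm excitation; background from cells lacking fusion proteins subtracted.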

D(2) dopamine receptor [4] = target: T1, D(2) dopamine receptor; test: Antagonist activity at human dopamine D2 receptor expressed in CHO cells co-expressing A2A receptor assessed as reduction in sumanirole-induced response after 90 mins by DMR analysis; assay type: cell-based; how it was run: as §2
D(2) dopamine receptor [5] = target: T1, D(2) dopamine receptor; test: Displacement of [3H]-YM-09151-2 from dopamine D2 receptor (unknown origin) in sheep brain striatum membranes preincubated with TAT-TM6 D2R peptide for 1 h before addition of compound and radioligand and measured after 2 hrs by scintillation counting; assay type: cell membranes; how it was run: as §1
D(2) dopamine receptor [6] = target: T1, D(2) dopamine receptor; test: Displacement of [3H]-YM-09151-2 from dopamine D2 receptor (unknown origin) in sheep brain striatum membranes preincubated with TAT-TM6 A2AR peptide for 1 h before addition of compound and radioligand and measured after 2 hrs by scintillation counting; assay type: cell membranes; how it was run: as §1
D(2) dopamine receptor [7] = target: T1, D(2) dopamine receptor; settings: CHO, 1 uM

T1 sequence (P14416 whole entry): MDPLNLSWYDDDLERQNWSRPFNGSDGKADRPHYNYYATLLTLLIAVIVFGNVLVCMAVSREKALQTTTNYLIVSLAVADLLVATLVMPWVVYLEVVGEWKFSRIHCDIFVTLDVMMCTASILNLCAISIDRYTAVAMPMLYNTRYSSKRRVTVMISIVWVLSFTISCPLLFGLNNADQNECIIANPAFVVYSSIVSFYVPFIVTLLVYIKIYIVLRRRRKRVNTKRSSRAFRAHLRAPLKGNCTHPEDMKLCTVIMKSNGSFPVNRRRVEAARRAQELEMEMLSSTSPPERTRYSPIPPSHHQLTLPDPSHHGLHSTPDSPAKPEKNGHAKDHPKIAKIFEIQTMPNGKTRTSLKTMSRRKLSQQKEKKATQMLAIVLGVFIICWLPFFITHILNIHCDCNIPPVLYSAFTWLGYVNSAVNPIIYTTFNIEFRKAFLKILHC

Row | SMILES | K (D(2) dopamine receptor [1]) [nM] | inhibition (D(2) dopamine receptor [2]) | Activity (D(2) dopamine receptor [3]) | IC50 (D(2) dopamine receptor [4]) [nM] | K (D(2) dopamine receptor [5]) [nM] | K (D(2) dopamine receptor [6]) [nM] | inhibition (D(2) dopamine receptor [7])
1 | COC(=O)CN(CC(=O)NCCCOCCOCCOCCCNC(=O)CCC(=O)Nc1ccc(CCN2CN(c3ccccc3)C3(CCN(CCCC(=O)c4ccc(F)cc4)CC3)C2=O)cc1)CC(=O)NCCCOCCOCCOCCCNC(=O)CCC(=O)Nc1ccc(CCN2CN(c3ccccc3)C3(CCN(CCCC(=O)c4ccc(F)cc4)CC3)C2=O)cc1 | 0.07 | Active |  |  |  |  | 
2 | COC(=O)CN(CC(=O)NCCOCCOCCNC(C)=O)CC(=O)NCCOCCOCCNC(=O)CCC(=O)Nc1ccc(CCN2CN(c3ccccc3)C3(CCN(CCCC(=O)c4ccc(F)cc4)CC3)C2=O)cc1 | 0.77 |  | inactive | 280 | 0.8 | 0.8 | 
3 | O=C(CCCN1CCC2(CC1)C(=O)NCN2c1ccccc1)c1ccc(F)cc1 |  |  |  |  |  |  | Active
4 | COC(=O)CN(CC(=O)NCCOCCOCCNC(=O)CCC(=O)Nc1ccc(CCN2CN(c3ccccc3)C3(CCN(CCCC(=O)c4ccc(F)cc4)CC3)C2=O)cc1)CC(=O)NCCOCCOCCNC(=O)CCC(=O)Nc1ccc(CCN2CN(c3ccccc3)C3(CCN(CCCC(=O)c4ccc(F)cc4)CC3)C2=O)cc1 | 0.021 | Active | inactive | 15 | 1.1 | 0.05 | 
5 | COC(=O)CN(CC(=O)NCCCOCCOCCOCCCNC(C)=O)CC(=O)NCCCOCCOCCOCCCNC(=O)CCC(=O)Nc1ccc(CCN2CN(c3ccccc3)C3(CCN(CCCC(=O)c4ccc(F)cc4)CC3)C2=O)cc1 | 1.5 |  |  |  |  |  | 
6 | O=C(O)CCC(=O)Nc1ccc(CCN2CN(c3ccccc3)C3(CCN(CCCC(=O)c4ccc(F)cc4)CC3)C2=O)cc1 | 0.7 |  |  |  |  |  | 
